These results are taken from ChEMBL document CHEMBL4376856, “Discovery of N-(4-Aminobutyl)-N'-(2-methoxyethyl)guanidine as the First Selective, Nonamino Acid, Catalytic Site Inhibitor of Human Dimethylarginine Dimethylaminohydrolase-1 (hDDAH-1)” (J Med Chem, 2020).

One series addresses T1, Arginase-1 (Bos taurus) (UniProt Q2KJ64).
T1 sequence (whole entry): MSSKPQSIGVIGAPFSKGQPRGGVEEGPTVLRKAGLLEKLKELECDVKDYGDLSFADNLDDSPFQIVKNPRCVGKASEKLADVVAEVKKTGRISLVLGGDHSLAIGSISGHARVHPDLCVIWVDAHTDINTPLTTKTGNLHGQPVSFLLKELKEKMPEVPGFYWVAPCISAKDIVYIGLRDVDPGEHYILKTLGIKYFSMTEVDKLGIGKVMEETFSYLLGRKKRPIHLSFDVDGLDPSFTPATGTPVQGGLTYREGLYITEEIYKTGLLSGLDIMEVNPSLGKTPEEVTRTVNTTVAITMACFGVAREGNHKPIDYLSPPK
The series can be described thus: Inhibition of bovine liver arginase at 1 mM using L-arginine as substrate measured after 30 mins by colder reagent based microplate reader assay relative to control. An outline of the steps: (§1)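 Each enzyme (arginase, nNOS, eNOS, iNOS) tested with inhibitor at 1 mM; percent inhibition given as the mean ± SD of at least three independent experiments.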

The target of series [1] is T2, Nitric oxide synthase 3 (Homo sapiens) (UniProt P29474).
T2 sequence (whole entry): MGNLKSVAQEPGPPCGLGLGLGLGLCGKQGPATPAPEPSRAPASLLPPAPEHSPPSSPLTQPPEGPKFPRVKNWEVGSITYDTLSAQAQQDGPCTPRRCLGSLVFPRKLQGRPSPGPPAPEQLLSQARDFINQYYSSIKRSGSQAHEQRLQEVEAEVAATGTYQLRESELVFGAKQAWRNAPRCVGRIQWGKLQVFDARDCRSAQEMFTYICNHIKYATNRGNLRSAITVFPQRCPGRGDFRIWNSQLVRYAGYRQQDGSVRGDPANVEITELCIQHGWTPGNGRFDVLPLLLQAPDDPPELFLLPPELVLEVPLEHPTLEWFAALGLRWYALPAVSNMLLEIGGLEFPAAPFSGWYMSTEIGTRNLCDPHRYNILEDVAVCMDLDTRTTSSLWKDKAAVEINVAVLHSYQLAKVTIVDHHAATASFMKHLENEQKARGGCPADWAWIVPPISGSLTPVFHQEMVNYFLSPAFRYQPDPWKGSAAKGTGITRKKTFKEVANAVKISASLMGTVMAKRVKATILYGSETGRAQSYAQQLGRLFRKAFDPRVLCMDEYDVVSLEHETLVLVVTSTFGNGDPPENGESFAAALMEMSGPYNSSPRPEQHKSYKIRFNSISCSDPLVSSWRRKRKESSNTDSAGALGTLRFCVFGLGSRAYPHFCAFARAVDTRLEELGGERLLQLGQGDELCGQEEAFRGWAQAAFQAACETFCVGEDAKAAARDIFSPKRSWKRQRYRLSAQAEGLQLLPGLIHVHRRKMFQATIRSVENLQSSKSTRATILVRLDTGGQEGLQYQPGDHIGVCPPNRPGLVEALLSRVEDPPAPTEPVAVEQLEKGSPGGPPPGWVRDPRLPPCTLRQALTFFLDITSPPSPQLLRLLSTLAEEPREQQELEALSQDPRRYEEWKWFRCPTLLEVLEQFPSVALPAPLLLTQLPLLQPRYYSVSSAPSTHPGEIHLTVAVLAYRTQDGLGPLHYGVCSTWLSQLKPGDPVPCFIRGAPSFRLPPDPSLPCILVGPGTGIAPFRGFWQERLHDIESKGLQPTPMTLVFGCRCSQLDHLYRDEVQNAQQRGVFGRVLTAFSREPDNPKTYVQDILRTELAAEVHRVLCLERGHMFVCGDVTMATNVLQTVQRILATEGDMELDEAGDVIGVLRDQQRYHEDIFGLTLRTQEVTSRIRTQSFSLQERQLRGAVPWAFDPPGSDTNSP
In words: Inhibition of endothelial NOS (unknown origin) assessed as formation of methemoglobin from oxyhemoglobin at 1 mM using L-arginine as substrate in presence of oxyhemoglobin and NADPH by UV-vis spectrophotometry relative to control. In outline:
as §1

Series [2] addresses Nitric oxide synthase 1 (Homo sapiens) (UniProt P29475). In words: Inhibition of neuronal NOS (unknown origin) assessed as formation of methemoglobin from oxyhemoglobin at 1 mM using L-arginine as substrate in presence of oxyhemoglobin and NADPH by UV-vis spectrophotometry relative to control. An outline of the steps:
as §1

Series [3] deals with Nitric oxide synthase, inducible (Homo sapiens) (UniProt P35228). In words: Inhibition of iNOS (unknown origin) assessed as formation of methemoglobin from oxyhemoglobin at 1 mM using L-arginine as substrate in presence of oxyhemoglobin and NADPH by UV-vis spectrophotometry relative to control. An outline of the steps: as §1
Series [4] addresses T3, N(G),N(G)-dimethylarginine dimethylaminohydrolase 1 (Homo sapiens, UniProt O94760). In words: Inhibition of 6xHis-tagged recombinant human DDAH1 expressed in Escherichia coli BL21 cells at 1 mM using NMMA as substrate measured after 30 mins by colder reagent based microplate reader assay.
In series [5] the target is T3, N(G),N(G)-dimethylarginine dimethylaminohydrolase 1. The series can be described thus: Inhibition of 6xHis-tagged recombinant human DDAH1 expressed in Escherichia coli BL21 cells using NMMA as substrate measured after 30 mins by colder reagent based microplate reader assay. An outline of the steps: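 Ki against hDDAH-1, given as the mean ± SD of at least two independent experiments.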

The subject of series [6] is HEK-293T. The series can be described thus: Cytotoxicity against human HEK293T cells assessed as effect on cell viability by measuring ATP content at 0.1 to 1000 uM incubated for overnight by CellTiter-Glo luminescent analysis. Type of series: cell-based. In general terms: Cellular ATP, detected with luciferase, serves as a proxy for viable cell number.
Series [7] relates to HEK-293T. The series can be described thus: Cytotoxicity against human HEK293T cells assessed as effect on cell number at 0.1 to 1000 uM incubated for overnight by DAPI staining based analysis.
A short description of series [8]: Prodrug conversion in porcine liver homogenate assessed as formation of N-(4-Aminobutyl)-N'-(2-methoxyethyl)guanidine formation at 3 mM and pH 6 preincubated for 3 mins followed by NADH addition measured after 20 mins under aerobic conditions by RP-HPLC analysis. Type of series: ADME, tissue-based, Sus scrofa. As to conditions: pig, tissue homogenate, pH 6, 20 min, 3000 µM; call rule not given here. An outline of the steps: (§2)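 Prodrug incubated with porcine liver subcellular fractions (homogenate, mitochondria, outer mitochondrial membrane vesicles). The formed guanidine was quantified by HPLC after precolumn o-phthalaldehyde derivatization. Data are means ± SD of biological triplicates.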

A short description of series [9]: Prodrug conversion in porcine liver mitochondrial membrane vesicles assessed as N-(4-Aminobutyl)-N'-(2-methoxyethyl)guanidine formation at 3 mM and pH 6 preincubated for 3 mins followed by NADH addition measured after 20 mins under aerobic conditions by RP-HPLC analysis. Type of series: ADME, cell membranes, Sus scrofa, Mitochondrial membrane vesicle. As to conditions: pig, pH 6, 20 min, 3000 µM. In outline:
as §2

The nature of series [10]: Chemical stability of compound at 250 uM in phosphate buffer at pH 2 to 9 and 37 degree C after 24 hrs by RP-HPLC analysis. The class given is physicochemical. As to conditions: pH 2, 24 h.
The nature of series [11]: Prodrug conversion in porcine liver mitochondria assessed as N-(4-Aminobutyl)-N'-(2-methoxyethyl)guanidine formation at 3 mM and pH 6 preincubated for 3 mins followed by NADH addition measured after 20 mins under aerobic conditions by RP-HPLC analysis. Type of series: ADME, Sus scrofa. The conditions noted are these: pig, pH 6, 20 min, 3000 µM. An outline of the steps:
as §2

Series [12] deals with T4, Mitochondrial amidoxime reducing component 2 (Homo sapiens, UniProt Q969Z3).
T4 sequence (Q969Z3 whole entry): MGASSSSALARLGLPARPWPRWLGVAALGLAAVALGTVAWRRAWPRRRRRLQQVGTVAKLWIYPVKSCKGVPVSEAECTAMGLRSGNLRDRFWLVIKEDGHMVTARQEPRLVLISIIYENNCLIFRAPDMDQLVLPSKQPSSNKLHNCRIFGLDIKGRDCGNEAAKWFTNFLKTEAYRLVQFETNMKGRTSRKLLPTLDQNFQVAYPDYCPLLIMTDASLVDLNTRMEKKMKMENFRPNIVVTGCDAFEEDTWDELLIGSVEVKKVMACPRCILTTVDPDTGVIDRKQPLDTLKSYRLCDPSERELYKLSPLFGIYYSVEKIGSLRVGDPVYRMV
The series can be described thus: Substrate activity at human recombinant mARC2 expressed in Escherichia coli assessed as enzyme-mediated N-(4-Aminobutyl)-N'-(2-methoxyethyl)guanidine formation at 3 mM and pH 6 preincubated for 3 mins followed by NADH addition measured after 20 mins under aerobic conditions by RP-HPLC analysis. Type of series: ADME. As to conditions: pH 6, 20 min, 3000 µM. An outline of the steps: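 Incubation used the reconstituted, heterologously expressed human mARC-2 N-reductive system. The guanidine product was measured by HPLC after precolumn derivatization with o-phthalaldehyde.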

The structures appear in SMILES notation.

Sequence of Nitric oxide synthase, inducible (Homo sapiens) (P35228 whole entry): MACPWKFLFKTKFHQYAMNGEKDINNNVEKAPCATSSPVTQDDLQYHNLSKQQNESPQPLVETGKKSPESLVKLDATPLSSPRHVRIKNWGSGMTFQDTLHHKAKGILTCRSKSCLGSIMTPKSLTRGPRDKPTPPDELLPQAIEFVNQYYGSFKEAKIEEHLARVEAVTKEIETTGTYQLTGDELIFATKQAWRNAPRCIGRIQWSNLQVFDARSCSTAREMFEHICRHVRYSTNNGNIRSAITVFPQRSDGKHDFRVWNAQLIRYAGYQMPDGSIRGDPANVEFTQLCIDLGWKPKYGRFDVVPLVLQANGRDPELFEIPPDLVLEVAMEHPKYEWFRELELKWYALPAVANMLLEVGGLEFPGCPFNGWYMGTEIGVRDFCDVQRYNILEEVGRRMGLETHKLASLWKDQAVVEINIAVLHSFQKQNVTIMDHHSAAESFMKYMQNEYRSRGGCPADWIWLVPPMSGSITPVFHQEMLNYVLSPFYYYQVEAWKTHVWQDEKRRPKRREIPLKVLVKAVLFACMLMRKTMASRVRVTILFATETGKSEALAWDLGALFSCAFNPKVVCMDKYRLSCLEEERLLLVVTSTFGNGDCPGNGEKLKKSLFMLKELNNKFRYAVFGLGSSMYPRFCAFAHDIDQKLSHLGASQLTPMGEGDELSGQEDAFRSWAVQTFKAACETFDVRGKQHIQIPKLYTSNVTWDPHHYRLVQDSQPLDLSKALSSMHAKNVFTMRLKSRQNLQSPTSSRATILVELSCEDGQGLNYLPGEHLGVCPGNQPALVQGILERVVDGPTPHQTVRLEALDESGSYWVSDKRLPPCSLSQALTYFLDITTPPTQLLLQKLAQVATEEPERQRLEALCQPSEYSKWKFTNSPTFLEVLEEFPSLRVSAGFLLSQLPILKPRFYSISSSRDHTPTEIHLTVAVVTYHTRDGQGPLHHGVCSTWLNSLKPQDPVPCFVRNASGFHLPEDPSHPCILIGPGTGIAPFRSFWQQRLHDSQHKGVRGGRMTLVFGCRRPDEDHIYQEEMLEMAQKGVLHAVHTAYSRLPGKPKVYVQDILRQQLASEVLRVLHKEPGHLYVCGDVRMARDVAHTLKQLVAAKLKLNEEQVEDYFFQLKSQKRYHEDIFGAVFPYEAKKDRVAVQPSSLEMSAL
T3 sequence (O94760 whole entry): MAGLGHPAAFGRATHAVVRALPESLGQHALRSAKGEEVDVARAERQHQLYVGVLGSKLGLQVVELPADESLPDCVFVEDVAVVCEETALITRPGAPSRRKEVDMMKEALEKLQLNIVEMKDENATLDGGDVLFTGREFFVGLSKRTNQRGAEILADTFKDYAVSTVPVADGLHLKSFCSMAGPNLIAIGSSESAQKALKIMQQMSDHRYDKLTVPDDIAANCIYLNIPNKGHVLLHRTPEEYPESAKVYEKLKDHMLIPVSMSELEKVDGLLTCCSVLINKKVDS
Sequence of Nitric oxide synthase 1 (Homo sapiens) (P29475 whole entry): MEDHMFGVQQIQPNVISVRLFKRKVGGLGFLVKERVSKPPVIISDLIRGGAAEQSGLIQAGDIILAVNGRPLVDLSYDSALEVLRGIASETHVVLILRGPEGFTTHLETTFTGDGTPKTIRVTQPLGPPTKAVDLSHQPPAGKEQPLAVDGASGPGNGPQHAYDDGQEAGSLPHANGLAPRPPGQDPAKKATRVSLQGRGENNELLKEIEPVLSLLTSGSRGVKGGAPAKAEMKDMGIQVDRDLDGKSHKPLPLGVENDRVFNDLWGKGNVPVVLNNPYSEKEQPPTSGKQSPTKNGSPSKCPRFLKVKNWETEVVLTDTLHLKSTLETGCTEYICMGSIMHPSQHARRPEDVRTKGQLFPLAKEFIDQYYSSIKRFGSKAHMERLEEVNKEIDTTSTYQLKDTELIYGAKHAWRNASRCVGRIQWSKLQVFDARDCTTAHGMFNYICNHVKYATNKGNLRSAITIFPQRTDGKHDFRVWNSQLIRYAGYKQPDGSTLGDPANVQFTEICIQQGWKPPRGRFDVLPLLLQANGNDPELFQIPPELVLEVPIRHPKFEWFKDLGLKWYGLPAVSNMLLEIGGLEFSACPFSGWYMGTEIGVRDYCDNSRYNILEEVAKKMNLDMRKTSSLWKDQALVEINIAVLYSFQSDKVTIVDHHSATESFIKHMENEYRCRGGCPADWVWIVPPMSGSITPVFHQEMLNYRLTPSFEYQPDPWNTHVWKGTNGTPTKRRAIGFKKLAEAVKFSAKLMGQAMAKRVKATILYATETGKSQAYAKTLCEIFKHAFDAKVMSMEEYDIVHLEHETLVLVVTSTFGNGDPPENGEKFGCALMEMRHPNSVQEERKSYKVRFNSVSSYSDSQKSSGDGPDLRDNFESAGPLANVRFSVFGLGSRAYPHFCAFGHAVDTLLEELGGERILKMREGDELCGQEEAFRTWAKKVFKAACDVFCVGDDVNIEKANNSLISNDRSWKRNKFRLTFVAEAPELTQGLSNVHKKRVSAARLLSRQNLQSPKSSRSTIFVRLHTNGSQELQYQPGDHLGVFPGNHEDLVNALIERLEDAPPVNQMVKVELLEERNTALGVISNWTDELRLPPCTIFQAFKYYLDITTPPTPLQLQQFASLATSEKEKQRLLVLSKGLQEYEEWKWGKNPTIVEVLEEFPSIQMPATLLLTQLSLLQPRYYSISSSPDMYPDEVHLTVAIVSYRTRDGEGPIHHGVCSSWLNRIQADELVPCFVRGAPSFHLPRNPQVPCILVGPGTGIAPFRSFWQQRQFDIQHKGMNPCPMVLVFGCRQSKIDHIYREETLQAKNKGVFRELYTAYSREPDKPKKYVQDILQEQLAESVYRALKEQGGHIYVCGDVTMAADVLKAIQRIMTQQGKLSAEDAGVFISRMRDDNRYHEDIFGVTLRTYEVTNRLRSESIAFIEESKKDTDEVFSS

Regarding `COCCCC(=N)NCC[C@H](N)C(=O)O`, the inhibition (against Arginase-1 (Bos taurus); in series [1]; in series [2]; in series [3]; in series [4]) was below 20% throughout.

With `COCCC(=N)NCCCCN`, the inhibition (usually the change of the read-out against control, counted positive when it falls) on Arginase-1 (Bos taurus) stood at 22%; in series [1], 28%; in series [2] it was 19%; in series [3], 16%. In addition, in [5], the Ki (as a rule, the equilibrium dissociation constant of an inhibitor or competing ligand from its target) was determined as 1450 µM.

As to `COCCC(=N)NCCC[C@H](N)C(=O)O`, the inhibition stood at 43% at Arginase-1 (Bos taurus), 54% in [1], 65% in series [2] and 50% in series [3]. The Ki in [5] was determined as 9 µM.

Consider `COCC(=N)NCCC[C@H](N)C(=O)O`, for which the inhibition against Arginase-1 (Bos taurus) was 22%; in [1], 89%; in [2], 93%; in [3] it was 75%. The Ki in series [5] worked out at 73 µM.

Regarding `COCCCC(=N)NCCC[C@H](N)C(=O)O`, the inhibition on Arginase-1 (Bos taurus) is 20%; in [1], 29%; in series [2] it was 35%; in series [3] it was 26%. Moreover, in [5], the Ki turned out to be 156 µM.

For `C=CCC(=N)NCCCCN`, the inhibition was 6% against Arginase-1 (Bos taurus), 56% in [1], 99% in series [2] and 100% in [3]. Further, the Ki in series [5] came to 768 µM.

`CCCCCNC(=N)NCCOC`: the inhibition was 15% on Arginase-1 (Bos taurus), 0% in [1], 0% in series [2] and 21% in series [3]. For the same compound, the Ki in series [5] was found to be 2810 µM.

As for `COCCNC(=N)NCCCCN`, the inhibition at Arginase-1 (Bos taurus) was found to be 11%; in [1], 13%; in series [2], 0%; in series [3] it was 0%. Also, the Activity entry in the series on HEK-293T [6] and with HEK-293T [7] was “Non-Toxic” in each case.

`C=CCCNC(=N)NCCC[C@H](N)C(=O)O` displayed an inhibition against Arginase-1 (Bos taurus) of 70%.

Turning to `COCC(=N)NCCCCN`, the inhibition at Arginase-1 (Bos taurus) came out at 21%; in series [1], 44%; in series [2], 78%; in series [3] it was 42%. The Ki in [5] was found to be 983 µM.

As to `COCCCC(=N)NCCCCN`, the inhibition against Arginase-1 (Bos taurus) was 14%; in series [1], 36%; in series [2] it was 7%; in series [3], 15%; in series [4] it was below 20%.

`COCCNC(=N)NCCC(C)C`: the inhibition on Arginase-1 (Bos taurus) was found to be 20%; in series [1], 19%; in [2], 0%; in series [3], 4%. For the same compound, the Ki in series [5] turned out to be 2760 µM.

Take `C=CCC(=N)NCCC[C@H](N)C(=O)O`: on Arginase-1 (Bos taurus), the inhibition stood at 76%.

With `COCCNC(=N)NCCC[C@H](N)C(=O)O`, the inhibition came to 29% against Arginase-1 (Bos taurus) and 0% in series [3].

With `COCCNC(=N)NCCCCC(=O)O`, the inhibition against Arginase-1 (Bos taurus) was found to be 35%; in [1], 13%; in series [2], 5%; in series [3] it was 2%. Moreover, the Ki in [5] amounted to 489 µM.

Regarding `COCCN/C(=N/O)NCCCCN`, the Drug metabolism result in series [8], in series [9] and in [11] was “Metabolite_Detected” in each case. Also, the Activity entry is recorded as “Non-Toxic” in the series on HEK-293T [6], “Non-Toxic” in the series with HEK-293T [7] and “Active” in series [12]. Also, the Stability result in series [10] is on record as “Stable”.

For the compound `COCCNC(=N)NCCC[C@H](N)C(=O)NS(C)(=O)=O`, the inhibition constant (Ki) in series [5] stood at 1 µM.

Consider `C=CCCNC(=N)NCCCCN`, for which the inhibition on Arginase-1 (Bos taurus) was 0%; in series [1] it was 35%; in [2], 5%; in [3], 23%. Also, in series [5], the Ki was determined as 59 µM.

As to `N=C(CCl)NCCC[C@H](N)C(=O)O`, the Ki in series [5] stood at 1.3 µM.
